This is an account of results in ChEMBL document CHEMBL1127734, “Selective ligands for rat A3 adenosine receptors: structure-activity relationships of 1,3-dialkylxanthine 7-riboside derivatives” (J Med Chem, 1994).

Structures are written as SMILES. pKi: −log10 of the molar value.

The target in assay [1] is Adenosine receptor A2a (Rattus norvegicus) (UniProt P30543). The assay can be described thus: Displacement of specific [3H]- CGS-21680 in rat striatal membranes A2a receptor at 10e-4 M concentration. It is filed as cell membranes. As to conditions: Membrane.
Adenosine receptor A2a (Rattus norvegicus), sequence (P30543 whole entry): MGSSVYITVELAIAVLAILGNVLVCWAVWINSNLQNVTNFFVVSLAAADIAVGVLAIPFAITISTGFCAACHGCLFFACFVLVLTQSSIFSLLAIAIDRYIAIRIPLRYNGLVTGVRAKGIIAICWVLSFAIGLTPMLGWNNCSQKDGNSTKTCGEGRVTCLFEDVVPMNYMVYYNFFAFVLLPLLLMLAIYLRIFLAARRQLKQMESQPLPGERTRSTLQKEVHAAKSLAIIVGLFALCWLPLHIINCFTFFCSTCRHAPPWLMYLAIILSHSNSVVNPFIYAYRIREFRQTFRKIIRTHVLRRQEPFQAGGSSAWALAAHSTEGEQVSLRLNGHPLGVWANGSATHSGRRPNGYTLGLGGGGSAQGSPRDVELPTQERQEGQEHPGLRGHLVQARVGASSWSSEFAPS
Assay [2] has as its target Adenosine receptors; A1 & A3 (Rattus norvegicus) (UniProt P25099+P28647). The assay can be described thus: Selectivity ratio (Ki's)for A1 and A3 receptors in rat brain. Type of assay: tissue-based. In a few lines:
(§1)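 Ratio of Ki values from rat A1 (cortical, [3H]PIA) or A2a (striatal, [3H]CGS 21680) binding over Ki from rat A3 binding ([125I]AB-MECA, CHO membranes). Where one value is only a percent displacement, a conservative boundary estimate of the ratio is given.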

A further assay has as its target T1, Adenosine receptor A3 (Rattus norvegicus, UniProt P28647).
T1 sequence (P28647 whole entry): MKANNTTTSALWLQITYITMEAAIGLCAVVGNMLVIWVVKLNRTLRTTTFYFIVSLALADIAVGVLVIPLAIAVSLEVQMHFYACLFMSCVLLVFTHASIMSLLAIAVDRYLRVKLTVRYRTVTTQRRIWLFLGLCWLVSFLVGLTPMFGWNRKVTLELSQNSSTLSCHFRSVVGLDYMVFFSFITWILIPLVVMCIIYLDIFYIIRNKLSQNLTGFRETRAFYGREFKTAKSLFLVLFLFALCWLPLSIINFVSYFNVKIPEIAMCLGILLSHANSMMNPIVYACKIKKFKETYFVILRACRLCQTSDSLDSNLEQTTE
Briefly: Displacement of specific [125]AB-MECA binding in membranes of CHO cells stably transfected with the rat A3-cDNA. It is filed as cell membranes.

Assay [3] concerns the target T2, Adenosine receptor A1 (Rattus norvegicus) (UniProt P25099).
T2 sequence (whole entry): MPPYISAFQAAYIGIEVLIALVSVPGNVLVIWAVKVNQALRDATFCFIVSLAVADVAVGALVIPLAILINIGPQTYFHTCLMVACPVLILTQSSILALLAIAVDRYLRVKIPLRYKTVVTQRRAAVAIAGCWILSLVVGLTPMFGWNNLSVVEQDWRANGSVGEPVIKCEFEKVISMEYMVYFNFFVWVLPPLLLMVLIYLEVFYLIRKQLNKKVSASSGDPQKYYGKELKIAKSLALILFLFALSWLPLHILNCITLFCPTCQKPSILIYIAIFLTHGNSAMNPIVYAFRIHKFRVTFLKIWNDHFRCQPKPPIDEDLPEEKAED
Briefly: Percent displacement of [3H]PIA from A1 receptor of rat brain membrane at 10e-4 M. In a few lines:
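A1 receptor binding in rat cortical membranes with [3H]-(R)-PIA. Adenosine deaminase (3 units/mL) present during membrane preparation, which includes a 30 °C, 30 min incubation, and during radioligand incubation. Result given as displacement of specific binding, as Ki or as percent displacement at the stated concentration.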
On the technique in general: In a radioligand displacement assay an active substance lowers the binding of a labelled ligand.

The target of assay [4] is Adenosine receptor A2a and A3 (Rattus norvegicus) (UniProt P30543+P28647). Briefly: Selectivity for A2a and A3 receptors in rat brain as ratio of Ki. It is filed as tissue-based. In a few lines:
as §1

For a further assay, the target named is T3, Adenosine receptor A1 (Rattus norvegicus, UniProt P25099).
T3 sequence (P25099 whole entry): T2 sequence (whole entry)
Briefly: Tested for the displacement of specific [3H]PIA in rat brain membranes of A1 receptor. It is filed as cell membranes.

Another assay addresses Adenosine receptor A2a (Rattus norvegicus, UniProt P30543). Briefly: Displacement of specific [3H]- CGS-21680 in rat striatal membranes A2a receptor. Type of assay: cell membranes, Membrane. The gist of the method: (§2)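 Rat striatal membranes; [3H]CGS 21680 binding at A2a receptors. Adenosine deaminase (3 units/mL) present during membrane preparation, which includes a 30 °C, 30 min incubation, and during radioligand incubation.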

Assay [5] deals with Adenosine receptor A2a (Rattus norvegicus) (UniProt P30543). Briefly: Displacement of [3H]CGS-21680 from A2a receptor of rat striatal membrane at 10e-5 M. The gist of the method:
as §2

The target is the same in assay [6]. Briefly: Displacement of [3H]CGS-21680 from A2a receptor of rat striatal membrane at 10e-4 M. In a few lines: as §2
For assay [7] the target is unchanged. The assay can be described thus: Displacement of [3H]- CGS-21680 from A2a receptor of rat striatal membrane at 3*10e-4 M. In a few lines:
as §2

Adenosine receptor A2a and A3 (Rattus norvegicus), sequence (P30543 whole entry, looked up, one chain of several): as the sequence (P30543 whole entry) above
Adenosine receptor A2a, sequence (P30543 whole entry): as the sequence (P30543 whole entry) above

The term inhibition denotes the share of the control response that was lost under treatment. A low value points to little suppression. As usually defined, the pKi is the negative decadic logarithm of the Ki, by convention in mol/L. Low values mean a large Ki, high ones a small Ki. On to `COc1nc2c(c(=O)n(C)c(=O)n2C)n1C1O[C@H](CO)[C@@H](O)[C@H]1O` (some centres not stated), for which the figures for the inhibition in [1] and in assay [3] were 4% and 21%, respectively. Further, the Selectivity ratio in assay [2] and in [4] was above 1 each time. Also, on Adenosine receptor A3, the pKi is 7.13.

For the compound `CCCn1c(=O)c2c(ncn2C2O[C@H](CO)[C@@H](O)[C@H]2O)n(CCC)c1=O` (some centres not stated), in [1], the inhibition stood at 32%. Also, the Selectivity ratio in assay [2] was 0.2; in [4] it was above 1. Further, the pKi was 4.09 on Adenosine receptor A3 and 4.80 on Adenosine receptor A1.

On to `CCCCn1c(=O)c2c(ncn2C2O[C@H](CO)[C@@H](O)[C@H]2O)n(CCCC)c1=S` (some centres not stated), for which the Selectivity ratio in [2] came out at 1.6; in assay [4] it was 3. The pKi on Adenosine receptor A3 is 5.85; at Adenosine receptor A2a, 5.37; at Adenosine receptor A1, 5.65.

Compound `CCCCCCn1c(=O)c2c(ncn2C2O[C@H](C(=O)NC)[C@@H](O)[C@H]2O)n(CCCCCC)c1=O` (some centres not stated) had an inhibition in assay [1] of 0%. The Selectivity ratio in assay [2] was 3; in [4], above 10. The values for the pKi at Adenosine receptor A3 and on Adenosine receptor A1 were 4.99 and 4.51, respectively.

With `CCCCCCn1c(=O)c2c(ncn2C2O[C@H](CO)[C@@H](O)[C@H]2O)n(CCCCCC)c1=O` (some centres not stated), the Selectivity ratio in assay [2] was found to be 0.23. The pKi at Adenosine receptor A3 is 4.37; on Adenosine receptor A1, 5.01. In assay [5], this compound had an inhibition of 7.8%.

For `CCCCn1c(=O)c2c(ncn2C2O[C@H](C(=O)NCC)[C@@H](O)[C@H]2O)n(CCCC)c1=O` (some centres not stated), the Selectivity ratio came to 10 in [2] and 63 in [4]. The pKi on Adenosine receptor A3 was 6.22; at Adenosine receptor A2a, 4.42; on Adenosine receptor A1, 5.21.

As to `CCCCn1c(=O)c2c(ncn2C2O[C@H](CO)[C@@H](O)[C@H]2O)n(CCCC)c1=O` (some centres not stated), the values for the Selectivity ratio in assay [2] and in [4] were 0.69 and 3.2, respectively. For the same compound, the pKi on Adenosine receptor A3 was 5.22; at Adenosine receptor A2a it was 4.71; on Adenosine receptor A1, 5.38.

For the compound `CCCCCn1c(=O)c2c(ncn2C2O[C@H](CO)[C@@H](O)[C@H]2O)n(CCCCC)c1=O` (some centres not stated), the Selectivity ratio was determined as 1.8 in [2] and 9.8 in [4]. The pKi on Adenosine receptor A3 is 5.32; at Adenosine receptor A2a, 4.33; at Adenosine receptor A1, 5.06.

In the case of `CCCCn1c(=O)c2c(ncn2C2O[C@H](C(=O)N(C)C)[C@@H](O)[C@H]2O)n(CCCC)c1=O` (some centres not stated), the Selectivity ratio in [2] turned out to be 0.04; in assay [4] it was 0.23. Further, the values for the pKi on Adenosine receptor A3, at Adenosine receptor A2a and on Adenosine receptor A1 were 3.64, 4.27 and 5.04, respectively.

`CCCCn1c(=O)c2c(ncn2C2O[C@H](C(N)=O)[C@@H](O)[C@H]2O)n(CCCC)c1=O` (some centres not stated): the Selectivity ratio in assay [2] was 0.2; in [4], 3.6. The pKi on Adenosine receptor A3 is 4.82; on Adenosine receptor A2a, 4.26.

With `CCCCn1c(=O)c2c(ncn2C2O[C@H](CO)[C@@H](O)[C@H]2O)n(Cc2ccccc2)c1=O` (some centres not stated), the Selectivity ratio in [2] was 0.17; in assay [4], 0.67. For the same compound, the pKi was 4.89 at Adenosine receptor A3, 5.06 at Adenosine receptor A2a and 5.66 at Adenosine receptor A1.

In assay [1], `CCCCCn1c(=O)c2c(ncn2C2O[C@H](C(=O)NC)[C@@H](O)[C@H]2O)n(CCCCC)c1=O` (some centres not stated) gave an inhibition of 2%. In addition, the Selectivity ratio in [2] is 4.3; in assay [4] it was above 1. Also, the pKi on Adenosine receptor A3 was 5.58.

With `Cn1c(=O)c2c(ncn2C2O[C@H](CO)[C@@H](O)[C@H]2O)n(C)c1=O` (some centres not stated), the Selectivity ratio was 0.3 in [2] and above 1 in assay [4]. For the same compound, the pKi is 4.05 on Adenosine receptor A3 and 4.57 on Adenosine receptor A1. Moreover, the inhibition in assay [6] amounted to 2%.

For the compound `CCCCn1c(=O)c2c(ncn2C2O[C@H](C(=O)OC)[C@@H](O)[C@H]2O)n(CCCC)c1=O` (some centres not stated), the Selectivity ratio is 1.2 in assay [2] and above 1 in assay [4]. Besides, the figures for the pKi at Adenosine receptor A3 and on Adenosine receptor A1 were 5.49 and 5.43, respectively. The inhibition in [7] was 0%.
